# Results from ChEMBL document CHEMBL4014336 (J Med Chem, 2017).
# pIC50: −log10 of the molar value.
# Assays:
# [1] = Metabolic stability in mouse liver microsomes assessed as UGT-mediated glucuronidation of compound by measuring half life in presence of UDPGA; format: ADME
# Summary of the method: (§1)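 Liver microsomal glucuronidation incubations in the presence of UDPGA; parent half-life determined.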
# [2] = tested on: Liver; assay: Metabolic stability in human liver microsomes assessed as parent compound remaining after 10 mins; format: ADME, microsome; conditions: microsomes, 10 min
# Summary of the method: (§2)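 Parent compound remaining after a 10 min incubation with human, mouse or rat liver microsomes.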
# [3] = tested on: Liver; assay: Metabolic stability in mouse liver microsomes assessed as parent compound remaining after 10 mins; format: ADME, microsome; conditions: microsomes, 10 min; summary of the method: as §2
# [4] = target: 11-beta-hydroxysteroid dehydrogenase type 2 (Homo sapiens, UniProt P80365); assay: Inhibition of human 11beta-HSD2 up to 30 uM
# Summary of the method: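 Human 11β-HSD2 counter-screen in vitro; compound tested up to 30 μM.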
# [5] = target: 11-beta-hydroxysteroid dehydrogenase 1 (Rattus norvegicus, UniProt P16232); assay: Inhibition of rat 11beta-HSD1
# [6] = tested on: Rattus norvegicus; assay: Toxicity in rat assessed as plasma volume expansion at 300 mg/kg for 2 weeks; format: organism-based; conditions: in vivo, 336 h
# Summary of the method: (§3)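 Exploratory rat toxicology study lasting 2 weeks, with 300 mg/kg as the highest dose given. The study assessed hypokalemia, plasma volume expansion, hypertension and renal toxicity.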
# [7] = tested on: Rattus norvegicus; assay: Toxicity in rat assessed as hypertension at 300 mg/kg for 2 weeks; format: organism-based; conditions: in vivo, 336 h; summary of the method: as §3
# [8] = target: Cytochrome P450 2C9 (Homo sapiens, UniProt P11712); assay: Inhibition of CYP2C9 (unknown origin); format: ADME
# [9] = target: Cytochrome P450 2D6 (Homo sapiens, UniProt P10635); assay: Inhibition of CYP2D6 (unknown origin); format: ADME
# [10] = tested on: HepG2; assay: Cytotoxicity against human HepG2 cells at 80 uM; format: cell-based; conditions: hepg2, 80 µM
# Summary of the method: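 HepG2 cells exposed at 80 μM; cytotoxicity assessed.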
# [11] = Permeability from apical to basolateral side in human Caco2 cells; format: ADME, cell-based; conditions: Caco-2, read-out: permeability
# [12] = Permeability from basolateral to apical side in human Caco2 cells; format: ADME, cell-based; conditions: Caco-2, read-out: permeability
# [13] = Half life in human liver microsomes; format: ADME, microsome
# Summary of the method: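 Human liver microsome incubation; parent half-life determined.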
# [14] = Metabolic stability in dog liver microsomes assessed as UGT-mediated glucuronidation of compound by measuring half life in presence of UDPGA; format: ADME, Canis lupus familiaris; summary of the method: as §1
# [15] = target: 11-beta-hydroxysteroid dehydrogenase 1 (Mus musculus, UniProt P50172); assay: Inhibition of 11beta-HSD1 in mouse 3T3L1 cells; format: cell-based
# Summary of the method: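 Mouse adipocyte-like 3T3-L1 cell line, not genetically manipulated, so that inhibition acts on the cells' native mouse 11β-HSD1 activity.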
# [16] = Total plasma clearance in mouse at 5 mg/kg, iv; format: ADME, organism-based
# [17] = Oral bioavailability in mouse at 10 mg/kg; format: ADME, organism-based; conditions: in vivo
# [18] = Volume of distribution at steady state in dog at 1 mg/kg, iv; format: ADME, organism-based, Canis lupus familiaris; conditions: in vivo, read-out: Vdss
# [19] = Total plasma clearance in dog at 1 mg/kg, iv; format: ADME, organism-based, Canis lupus familiaris
# [20] = Apparent elimination half life in dog at 1 mg/kg, iv; format: ADME, organism-based, Canis lupus familiaris; conditions: in vivo, read-out: betat1/2(app) (converted)
# [21] = Oral bioavailability in dog at 2 mg/kg; format: ADME, organism-based, Canis lupus familiaris; conditions: in vivo
# [22] = Oral bioavailability in cynomolgus monkey at 3 mg/kg; format: ADME, organism-based, Macaca fascicularis; conditions: in vivo
# [23] = Protein binding in human plasma; format: ADME, cell-free; conditions: read-out: PPB (converted)
# [24] = Protein binding in mouse plasma; format: ADME, cell-free; conditions: read-out: PPB (converted)
# [25] = Protein binding in cynomolgus monkey plasma; format: ADME, cell-free, Macaca fascicularis; conditions: read-out: PPB (converted)
# [26] = tested on: Plasma; assay: Drug uptake in po dosed non-fasting diet-induced obese mouse plasma after 3 hrs; format: ADME, organism-based; conditions: in vivo
# Summary of the method: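 Nonfasting diet-induced obese male mice, groups of n = 6 matched for body weight. Tail bleed at −60 min, then oral dosing with vehicle (0.5% Methocel, 0.1% Tween 80 in water) or drug. DHC 10 mg/kg given orally 60 min later. Bleeds at 30, 60 and 120 min after DHC. Plasma corticosterone measured by enzyme immunosorbent assay. Drug levels measured in terminal bleed samples.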
# [27] = tested on: Plasma; assay: Drug metabolism in rat plasma assessed as ketone A formation at […], iv; format: ADME, organism-based; conditions: in vivo
# [28] = tested on: Plasma; assay: Drug metabolism in cynomolgus monkey plasma assessed as ketone A formation at 1 mg/kg, iv; format: ADME, organism-based, Macaca fascicularis; conditions: in vivo
# [29] = tested on: Cynomolgus monkey; assay: Toxicity in cynomolgus monkey assessed as HPA axis activation by measuring cortisol level at 1 to 10 mg/kg for 7 days; format: organism-based, Macaca fascicularis; conditions: in vivo, 168 h
# [30] = tested on: Plasma; assay: Fraction unbound in cynomolgus monkey plasma at 1 mg/kg after 24 hrs; format: ADME, organism-based, Macaca fascicularis; conditions: in vivo
# [31] = in vivo; conditions: mouse, adipose tissue / plasma, iv, 5 mg/kg
# [32] = in vivo; conditions: mouse, liver / plasma, iv, 5 mg/kg
# [33] = in vivo; conditions: mouse, brain / plasma, iv, 5 mg/kg
# 11-beta-hydroxysteroid dehydrogenase type 2, sequence (P80365 whole entry): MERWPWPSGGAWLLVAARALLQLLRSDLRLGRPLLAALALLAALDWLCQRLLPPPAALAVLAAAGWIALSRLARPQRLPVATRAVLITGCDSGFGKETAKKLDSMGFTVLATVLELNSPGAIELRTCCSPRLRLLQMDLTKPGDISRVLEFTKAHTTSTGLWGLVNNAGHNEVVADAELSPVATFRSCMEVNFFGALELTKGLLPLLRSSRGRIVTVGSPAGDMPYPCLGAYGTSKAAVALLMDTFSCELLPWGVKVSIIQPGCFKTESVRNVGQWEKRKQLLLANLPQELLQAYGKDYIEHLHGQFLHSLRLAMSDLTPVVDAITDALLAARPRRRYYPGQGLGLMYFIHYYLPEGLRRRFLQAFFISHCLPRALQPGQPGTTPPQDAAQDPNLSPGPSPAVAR
# 11-beta-hydroxysteroid dehydrogenase 1 (Mus musculus, UniProt P50172), sequence (P50172 whole entry): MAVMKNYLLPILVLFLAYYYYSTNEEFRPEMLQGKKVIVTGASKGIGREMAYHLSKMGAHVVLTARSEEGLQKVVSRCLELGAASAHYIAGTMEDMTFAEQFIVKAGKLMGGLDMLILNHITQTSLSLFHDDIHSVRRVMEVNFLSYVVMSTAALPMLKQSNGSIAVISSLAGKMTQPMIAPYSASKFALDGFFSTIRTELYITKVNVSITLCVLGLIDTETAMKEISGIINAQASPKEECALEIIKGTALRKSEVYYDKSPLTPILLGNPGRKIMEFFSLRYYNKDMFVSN
# Cytochrome P450 2D6, sequence (P10635 whole entry): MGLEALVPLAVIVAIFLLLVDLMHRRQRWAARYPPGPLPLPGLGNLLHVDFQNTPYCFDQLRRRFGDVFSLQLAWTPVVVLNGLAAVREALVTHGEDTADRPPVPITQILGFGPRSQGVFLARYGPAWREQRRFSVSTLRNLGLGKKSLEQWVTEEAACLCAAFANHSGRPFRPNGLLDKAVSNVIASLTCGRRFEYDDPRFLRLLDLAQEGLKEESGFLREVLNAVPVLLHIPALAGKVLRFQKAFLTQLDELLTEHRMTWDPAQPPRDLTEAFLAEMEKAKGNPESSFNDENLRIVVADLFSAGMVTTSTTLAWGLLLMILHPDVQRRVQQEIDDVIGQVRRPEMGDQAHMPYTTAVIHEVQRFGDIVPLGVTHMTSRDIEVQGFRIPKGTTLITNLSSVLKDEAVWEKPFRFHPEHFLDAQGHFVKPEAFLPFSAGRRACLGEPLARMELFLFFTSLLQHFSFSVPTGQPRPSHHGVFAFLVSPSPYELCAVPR
# 11-beta-hydroxysteroid dehydrogenase 1 (Rattus norvegicus, UniProt P16232), sequence (P16232 whole entry): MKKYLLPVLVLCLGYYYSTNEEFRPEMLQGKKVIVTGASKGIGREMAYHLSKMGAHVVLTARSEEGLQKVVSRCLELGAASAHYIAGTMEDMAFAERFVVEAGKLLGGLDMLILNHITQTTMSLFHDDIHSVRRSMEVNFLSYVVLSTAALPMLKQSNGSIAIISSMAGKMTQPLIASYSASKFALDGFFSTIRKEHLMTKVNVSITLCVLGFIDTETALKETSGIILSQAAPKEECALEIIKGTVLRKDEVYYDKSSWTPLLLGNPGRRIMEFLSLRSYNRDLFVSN
# Cytochrome P450 2C9, sequence (P11712 whole entry): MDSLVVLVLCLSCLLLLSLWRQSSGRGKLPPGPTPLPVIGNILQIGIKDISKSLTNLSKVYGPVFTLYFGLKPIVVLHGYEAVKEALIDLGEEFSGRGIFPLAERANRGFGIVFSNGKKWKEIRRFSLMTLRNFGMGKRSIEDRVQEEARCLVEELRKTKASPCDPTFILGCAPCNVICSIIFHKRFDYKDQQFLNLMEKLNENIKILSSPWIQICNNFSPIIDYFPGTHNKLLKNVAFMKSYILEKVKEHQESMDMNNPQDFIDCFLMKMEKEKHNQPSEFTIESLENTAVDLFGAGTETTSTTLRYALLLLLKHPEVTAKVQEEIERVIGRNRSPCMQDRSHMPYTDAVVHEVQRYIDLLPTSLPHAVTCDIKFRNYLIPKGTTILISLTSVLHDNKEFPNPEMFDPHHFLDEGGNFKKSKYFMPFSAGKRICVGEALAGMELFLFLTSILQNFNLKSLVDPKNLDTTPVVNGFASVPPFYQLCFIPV
smiles,measurement,setting,value
O=C(CC1(c2ccccc2)C2CC3CC1CC(C2)C3O)N1CC(O)C1 (stereo in doubt; form 2),half-life,[1],> 200 min
same,Stability,[2],91%
same,Stability,[3],80%
same,inhibition (INH),[4],Not Active
same,pIC50,[5],6.30
same,Activity,[6],Non-Toxic
same,Activity,[7],Non-Toxic
same,pIC50,[8],< 4.40
same,pIC50,[9],< 4.40
same,Activity,[10],Non-Toxic
same,Papp A→B,[11],10.5 ×10⁻⁶ cm/s
same,Papp B→A,[12],28.5 ×10⁻⁶ cm/s
same,half-life,[13],121 min
same,half-life,[14],> 200 min
same,pIC50,[15],7.54
same,clearance,[16],50 mL/min/kg
same,bioavailability,[17],56%
same,Vd,[18],3 L/kg
same,clearance,[19],11 mL/min/kg
same,half-life,[20],444 min
same,bioavailability,[21],72%
same,bioavailability,[22],57%
same,fraction unbound,[23],0.46
same,fraction unbound,[24],0.37
same,fraction unbound,[25],0.32
same,Drug uptake,[26],Dose-dependent effect
same,Drug metabolism,[27],Metabolite_Detected
same,Drug metabolism,[28],Metabolite_Detected
same,Activity,[29],Non-Toxic
same,Cp(f),[30],2 nM
same,Kp,[31],0.15
same,Kp,[32],1 to 56
same,Kp,[33],< 0.1
